Experiments:
Format in all cases: functional
Rattus norvegicus [1] = assay: The compound was tested for IL-1 generation on CMC-LPS air-pouch model at 2.5 mg/kg by oral administration
Outline: (§1)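 Rats got 10 mL subcutaneous dorsal air, then 6 mL sterile 2% (w/v) CMC-Na in saline into the pouch 24 h later, then 5 ng LPS in 0.5 mL saline 24 h after that. Compound given orally as a suspension in 0.5% methyl cellulose 2 h before LPS. Exudate collected 4 h after LPS. Extra- plus intracellular IL-1 measured by LAF assay against a human recombinant IL-1α curve. Percent inhibition versus control; five rats per group.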

Rattus norvegicus [2] = assay: % inhibition against arthritis on adjuvant-untreated paw in rats at 5 mg/kg by oral administration
Outline: (§2)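 Adjuvant arthritis in rats; drug given orally once daily from the first day of adjuvant treatment. Swelling of the adjuvant-untreated paw measured by plethysmometer on day 15 after adjuvant; % inhibition versus control. Mean ± SEM of 6–10 animals; significance versus control.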

Rattus norvegicus [3] = assay: Inhibitory activity against Granuloma on CMC-LPS air-pouch model at 10 mg/kg by oral administration
Outline: (§3)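 Rat CMC-LPS air pouch (air, 2% CMC-Na, then LPS 5 ng). Oral dosing in 0.5% methyl cellulose 2 h before LPS. Granuloma wet weight determined 5 days after LPS; % inhibition versus control, with an LPS-free group included.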

Rattus norvegicus [4] = assay: Inhibitory activity against Granuloma on CMC-LPS air-pouch model at 2.5 mg/kg by oral administration; outline: as §3
Rattus norvegicus [5] = assay: Inhibitory activity against IL-1 on CMC-LPS air-pouch model at 10 mg/kg by oral administration
Outline: (§4)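 Rat CMC-LPS air pouch: air s.c., 2% CMC-Na 24 h later, LPS 5 ng 24 h after that. Compound given orally in 0.5% methyl cellulose 2 h before LPS. Exudate collected at 4 h; IL-1 (extra- plus intracellular) read by LAF assay against a recombinant human IL-1α curve.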

Rattus norvegicus [6] = assay: Inhibitory activity against IL-1 on CMC-LPS air-pouch model at 2.5 mg/kg by oral administration; outline: as §4
Rattus norvegicus [7] = assay: Inhibitory activity against PGE-2 on CMC-LPS air-pouch model at 10 mg/kg by oral administration
Outline: (§5)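 Rat CMC-LPS air pouch (air, 2% CMC-Na, then LPS 5 ng). Oral dosing in 0.5% methyl cellulose 2 h before LPS. PGE2 in the exudate supernatant collected 4 h after LPS, measured by radioimmunoassay.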

Rattus norvegicus [8] = assay: Inhibitory activity against PGE-2 on CMC-LPS air-pouch model at 2.5 mg/kg by oral administration; outline: as §5
Rattus norvegicus [9] = assay: The compound was tested for IL-1 generation on CMC-LPS air-pouch model at 3 mg/kg by oral administration; outline: as §1
Rattus norvegicus [10] = assay: % inhibition against arthritis on adjuvant-untreated paw in rats at 1 mg/kg by oral administration; outline: as §2
Rattus norvegicus [11] = assay: The compound was tested for Granuloma generation on CMC-LPS air-pouch model at 3 mg/kg by oral administration; outline: as §3
Rattus norvegicus [12] = assay: Inhibitory activity against Granuloma on CMC-LPS air-pouch model at 3 mg/kg by oral administration; outline: as §3
Rattus norvegicus [13] = assay: Inhibitory activity against IL-1 on CMC-LPS air-pouch model at 3 mg/kg by oral administration; outline: as §4
Rattus norvegicus [14] = assay: Inhibitory activity against PGE-2 on CMC-LPS air-pouch model at 3 mg/kg by oral administration; outline: as §5

| Structure (SMILES) | IL-1 level (Rattus norvegicus [1]) | inhibition in vivo at 5 mg/kg (Rattus norvegicus [2]) | inhibition in vivo at 10 mg/kg (Rattus norvegicus [3]) | inhibition in vivo at 2.5 mg/kg (Rattus norvegicus [4]) | inhibition in vivo at 10 mg/kg (Rattus norvegicus [5]) | inhibition in vivo at 2.5 mg/kg (Rattus norvegicus [6]) | inhibition in vivo at 10 mg/kg (Rattus norvegicus [7]) | inhibition in vivo at 2.5 mg/kg (Rattus norvegicus [8]) | IL-1 level (Rattus norvegicus [9]) | inhibition in vivo at 1 mg/kg (Rattus norvegicus [10]) | Wet weight (Rattus norvegicus [11]) | inhibition in vivo at 3 mg/kg (Rattus norvegicus [12]) | inhibition in vivo at 3 mg/kg (Rattus norvegicus [13]) | inhibition in vivo at 3 mg/kg (Rattus norvegicus [14]) |
| --- | --- | --- | --- | --- | --- | --- | --- | --- | --- | --- | --- | --- | --- | --- |
| C[C@]12C=CC(=O)C=C1CC[C@@H]1[C@@H]2[C@@H](O)C[C@@]2(C)[C@H]1CC[C@]2(O)C(=O)CO [PREDNISOLONE] | 596 units/mL | 44.4% | 88% | 48% | 64% | 34% | 86% | 69% | – | – | – | – | – | – |
| COc1ccc2c(c1)c(CC(=O)O)c(C)n2C(=O)c1ccc(Cl)cc1 [INDOMETHACIN] | – | – | – | – | – | – | – | – | 995 units/mL | 47.8% | 2.08 g | < 25% | < 25% | 97% |

Source: ChEMBL document CHEMBL1126114, “A novel orally active inhibitor of IL-1 generation: synthesis and structure-activity relationships of 3-(4-hydroxy-1-naphthalenyl)-2-propenoic acid derivatives” (J Med Chem, 1992)
